Results gathered from unrelated publications.
Target: Serine/threonine-protein kinase VRK2 (VRK2, Homo sapiens, UniProt Q86Y07)

Structure (SMILES) | read-out | mode | technique | concentration | endpoint | value
CO[C@@H](C)c1c(Nc2ccc([C@H](N(C)C(=O)C3CCS(=O)(=O)CC3)C(F)(F)F)cc2)cnc2cc(Cl)nn12 | cell-free assay | – | competition with immobilised ligand | 1 µM | remaining binding | 100%
CCN(CC)CCNC(=O)c1c(C)[nH]c(/C=C2\C(=O)Nc3ccc(F)cc32)c1C | enzyme activity | inhibitor | – | 10 µM | inhibition | -10%
CCC1(CC)NC(=O)c2c(c3ccc(Cl)c(Cl)c3n2C)C1C#N (stereo not drawn) | thermal stability | – | DSF | 10 µM | ΔTm | 0.1 °C
COc1cc(Cl)c(C(=O)N[C@@H](CN[C@H]2CC[C@@H](N)CC2)Cc2ccc(C#N)cc2)cc1-c1ccc(CN[C@H](C)c2ccc(C)cc2)o1 | enzyme activity | inhibitor | – | 1 µM | remaining activity | 91%
Cn1c2c(c3ccc(Cl)c(Cl)c31)C(C#N)C1(CCOCC1)NC2=O (stereo not drawn) | thermal stability | – | DSF | 10 µM | ΔTm | 0 °C
C[C@H](NC(=O)c1cnc2n1[C@](C)(Cc1ccc(C#N)cc1)C(=O)N2c1cc(Cl)c(F)c(Cl)c1)C(=O)NC1(c2ccccn2)CC1 | cell-free assay | – | competition with immobilised ligand | 1 µM | remaining binding | 100%
Cc1ccc(C(=O)Nc2ccc(CN3CCN(C)CC3)c(C(F)(F)F)c2)cc1C#Cc1cnc2cccnn12 | enzyme activity | inhibitor | – | 23.5 nM | remaining activity | 74%
Cn1c2c(c3ccc(Cl)c(Cl)c31)C(C#N)C1(CCNCC1)NC2=O (racemic) | thermal stability | – | DSF | 10 µM | ΔTm | 0.3 °C
O=C(Nc1cnc(Oc2ccc(F)cc2)nc1)N1CCc2ncccc2[C@@H]1c1ccc(F)cc1 | cell-free assay | – | competition with immobilised ligand | 1 µM | remaining binding | 100%
CNC(=O)c1cc(Oc2ccc(NC(=O)Nc3ccc(Cl)c(C(F)(F)F)c3)cc2)ccn1 | enzyme activity | inhibitor | – | 10 µM | inhibition | -16%
COc1ccc2c(O[C@@H]3C[C@H]4C(=O)N[C@]5(C(=O)O)CC5/C=C\CCCCC[C@H](NC(=O)OC5CCCC5)C(=O)N4C3)cc(-c3csc(NC(=O)C(C)C)n3)nc2c1C (stereo partly drawn) | cell-free assay | – | competition with immobilised ligand | 1 µM | remaining binding | 79%
CC(C)(C)c1nc2c(s1)c1nc(N)ncc1c1ccc(NS(=O)(=O)c3c(F)cccc3F)c(F)c12 | enzyme activity | inhibitor | radiometric | 1 µM | remaining activity | 116%
CCCS(=O)(=O)Nc1ccc(F)c(C(=O)c2c[nH]c3ncc(-c4ccc(Cl)cc4)cc23)c1F | enzyme activity | inhibitor | – | 1 µM | inhibition | < 10%
Cn1c2c(c3ccc(Cl)c(Cl)c31)C(C#N)C1(CCCC1)NC2=O (stereo not drawn) | thermal stability | – | DSF | 10 µM | ΔTm | -0.2 °C
O=C(O)[C@H]1[C@H](Cn2nnc3ccccc3c2=O)CC[C@@H]1C(=O)c1ccc(OCCC2CCOCC2)cc1 | cell-free assay | – | competition with immobilised ligand | 1 µM | remaining binding | 80%
CCN(CC)c1ccc(C2=NNC(=O)CC2C)cc1[N+](=O)[O-] (stereo not drawn) | enzyme activity | inhibitor | – | 10 µM | remaining activity | 95%
Cn1c2c(Cl)c(Cl)ccc2c2cc[nH]c(=O)c21 | thermal stability | – | DSF | 10 µM | ΔTm | 0 °C
CC(C)(O)[C@H]1CC[C@H](Nc2ccc3ncc(-c4cccc(C(F)(F)F)c4)n3n2)CC1 | enzyme activity | inhibitor | – | 1 µM | remaining activity | 81.2%
CN1CC(Oc2cnc(C#N)cc2-c2ccn3nc(NC(=O)C4CC4)cc3c2)C1 | enzyme activity | inhibitor | – | 1 µM | inhibition | -9%
Cc1ccc(Nc2nccc(N(C)c3ccc4c(C)n(C)nc4c3)n2)cc1S(N)(=O)=O | enzyme activity | inhibitor | – | 10 µM | inhibition | -18%
c1ccc(N2CCN(Cc3nc4ccccc4[nH]3)CC2)nc1 | binding | – | competition with immobilised ligand | 1 µM | remaining binding | 100%
Cn1c2c(Cl)c(Cl)ccc2c2cc(N)[nH]c(=O)c21 | thermal stability | – | DSF | 10 µM | ΔTm | 0.3 °C
FC(F)(F)c1ccc2c(c1)nc(-c1cccnc1)n2C1CC1 | cell-free assay | – | competition with immobilised ligand | 1 µM | remaining binding | 100%
Cc1cnc(NC2CCOCC2)nc1-n1cnc(C(=O)NC(CN)c2cc(F)cc(Cl)c2)c1 (stereo not drawn) | enzyme activity | inhibitor | radiometric | 1 µM | remaining activity | 99%
